What is called inhibition is the relative decrease from the control value, in per cent. High values mean a strong effect, low ones a weak effect. What is called Ki is the dissociation constant of the complex between target and ligand, obtained from inhibition or displacement. Higher therefore signals a looser hold on the target. By pKi is commonly meant the Ki on a negative log10 scale, so that one unit is a factor of ten. The Emax is the greatest response seen or fitted, relative to the assay's reference. The term EC50 denotes the concentration giving half of the maximal effect.

Activity calls are given as the source filed them. The calls are words filed in the database; no cut-off is given here.

These results are taken from ChEMBL document CHEMBL4342460, “1-(2'-Bromobenzyl)-6,7-dihydroxy-N-methyl-tetrahydroisoquinoline and 1,2-Demethyl-nuciferine as Agonists in Human D2 Dopamine Receptors” (J Nat Prod, 2020).

Assay [1] concerns CHO-K1. Nature of the assay: Displacement of [3H]spiperone from human D4.2 receptor expressed in CHO-K1 cells at 10 uM by radioligand competitive binding analysis relative to control. It is filed as cell-based. In short, it runs like this:
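Membranes from CHO-K1 cells stably expressing human D4.2 receptor. Radioligand [3H]-spiperone. Nonspecific binding defined with 25 μM haloperidol. […] Clozapine served as reference competitor. n = 2, mean SEM.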
(Loss of bound radioactivity is the signal in a displacement assay; it reports binding, not function.)

A short description of assay [2]: Displacement of [3H]spiperone from human D4.2 receptor expressed in CHO-K1 cells by radioligand competitive binding analysis. It is filed as cell-based. In short, it runs like this: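 Competition for [3H]-spiperone on membranes from CHO-K1 cells stably expressing human D4.2 receptor, with nonspecific binding set by 25 μM haloperidol. Six concentrations run, from 1 nM to 100 μM or 0.1 nM to 10 μM. Curves fitted to a single-site model, and Ki derived using radioligand concentration and Kd from saturation binding. Clozapine reference. n = 2, mean SEM.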

Assay [3] has as its target D(3) dopamine receptor (Homo sapiens, UniProt P35462). Kind of assay: Displacement of [3H]spiperone from human D3 receptor expressed in CHO-K1 cells by radioligand competitive binding analysis. It is filed as cell-based.
Assay [4] has as its target T1, D(2) dopamine receptor (Homo sapiens, UniProt P14416). Nature of the assay: Agonist activity at human D2S receptor expressed in CHOK1 cells assessed as inhibition of forskolin induced cAMP production by measuring Emax for cAMP accumulation at 10 uM preincubated for 10 mins followed by forskolin addition and measured after 5 mins by HTRF assay relative to quinpirole (reference value: 98.8 +/- 0.6%). In kind it is functional, cell-based. In outline:
(§1)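 CHO-K1 cells stably transfected with human D2S cDNA, kept in 500 μg/mL G418. Cells in stimulation buffer with 500 μM IBMX took compound for 10 min at 37 °C, then forskolin (10 μM) for 5 min. Intracellular cAMP read by HTRF. Efficacy is percent of maximal quinpirole response. Basal cAMP from wells lacking compound, quinpirole and forskolin. n = 3−4 independent experiments in triplicate, mean SEM.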
Background: Changes in cAMP serve as a functional read-out for many G protein-coupled receptors.

Assay [5] deals with T1, D(2) dopamine receptor. Kind of assay: Agonist activity at human D2S receptor expressed in CHOK1 cells assessed as inhibition of forskolin induced cAMP production by measuring Emax for cAMP accumulation at 100 uM preincubated for 10 mins followed by forskolin addition and measured after 5 mins by HTRF assay relative to quinpirole. In kind it is functional, cell-based. In short, it runs like this:
as §1

Assay [6] concerns the target T1, D(2) dopamine receptor. Nature of the assay: Displacement of [3H]spiperone from human D2S receptor expressed in CHO-K1 cells by radioligand competitive binding analysis. In kind it is cell-based.
Assay [7] has as its target T1, D(2) dopamine receptor. Kind of assay: Agonist activity at human D2S receptor expressed in CHOK1 cells assessed as inhibition of forskolin induced cAMP production preincubated for 10 mins followed by forskolin addition and measured after 5 mins by HTRF assay relative to control. In kind it is functional, cell-based.
Assay [8] deals with T1, D(2) dopamine receptor. Nature of the assay: Antagonist activity at human D2S receptor expressed in CHOK1 cells assessed as suppression of quinpirole-induced inhibition of forskolin induced cAMP production at 10 uM preincubated for 10 mins followed by forskolin addition and measured after 5 mins in presence of 100 nM quinpirole by HTRF assay relative to quinpirole EC50. In kind it is functional, cell-based. In outline:
(§2)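 CHO-K1 cells stably transfected with human D2S (short isoform) cDNA. Test compound (10 μM) was added at the same time as quinpirole (10 pM to 100 μM). Cells were in stimulation buffer with 500 μM IBMX for 10 min at 37 °C, then 10 μM forskolin for 5 min. cAMP was read by HTRF, with basal wells lacking all additions. n = 3−4 independent experiments, in triplicate.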

Assay [9] concerns the target T1, D(2) dopamine receptor. Kind of assay: Agonist activity at human D2S receptor expressed in CHOK1 cells assessed as inhibition of forskolin induced cAMP production at 10 uM preincubated for 10 mins followed by forskolin addition and measured after 5 mins in presence of low concentration of quinpirole by HTRF assay. In kind it is functional, cell-based. In short, it runs like this:
as §2

Sequence of D(3) dopamine receptor (P35462 whole entry): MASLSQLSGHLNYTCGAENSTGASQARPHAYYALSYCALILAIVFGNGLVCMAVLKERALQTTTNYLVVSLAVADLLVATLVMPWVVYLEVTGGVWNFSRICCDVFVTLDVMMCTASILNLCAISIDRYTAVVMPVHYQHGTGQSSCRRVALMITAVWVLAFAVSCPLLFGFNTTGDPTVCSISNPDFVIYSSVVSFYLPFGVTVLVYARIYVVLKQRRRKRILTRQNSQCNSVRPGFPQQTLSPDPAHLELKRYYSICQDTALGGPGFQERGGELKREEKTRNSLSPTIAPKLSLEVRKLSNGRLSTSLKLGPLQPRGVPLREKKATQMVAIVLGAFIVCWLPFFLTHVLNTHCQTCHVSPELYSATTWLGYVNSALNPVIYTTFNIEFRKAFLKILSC
T1 sequence (P14416 whole entry): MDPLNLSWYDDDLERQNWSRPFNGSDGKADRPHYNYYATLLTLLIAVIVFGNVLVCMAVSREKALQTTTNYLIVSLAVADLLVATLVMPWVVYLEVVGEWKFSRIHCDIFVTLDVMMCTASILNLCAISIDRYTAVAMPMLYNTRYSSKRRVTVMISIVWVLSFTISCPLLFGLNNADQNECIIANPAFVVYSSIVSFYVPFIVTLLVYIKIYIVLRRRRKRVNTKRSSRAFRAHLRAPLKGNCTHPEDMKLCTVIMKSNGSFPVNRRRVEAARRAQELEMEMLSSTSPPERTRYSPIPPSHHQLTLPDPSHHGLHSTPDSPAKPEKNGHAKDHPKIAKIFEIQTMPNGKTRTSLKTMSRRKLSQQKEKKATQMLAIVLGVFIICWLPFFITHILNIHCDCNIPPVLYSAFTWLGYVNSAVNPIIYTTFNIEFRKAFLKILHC

In assay [1], `CN1CCN(C2=Nc3cc(Cl)ccc3Nc3ccccc32)CC1` [CLOZAPINE] registered an inhibition of 96%. Also, in assay [2], the inhibition constant Ki is 56.9 nM and the pKi was determined as 7.25.
Compound `CN1CCc2cc(O)c(O)c3c2C1Cc1ccccc1-3` (stereo not drawn) returned an inhibition in assay [1] of 73%. Further, in assay [2], the Activity result was “Dose-dependent effect”, the affinity corresponds to a Ki of 551 nM and the pKi came to 6.26. Moreover, in [3], the Activity entry is “Dose-dependent effect” and the affinity corresponds to a Ki of 838 nM. Moreover, the maximum response (Emax) in assay [4] turned out to be 50.7%. Moreover, the maximum response (Emax) in assay [5] is 92.7%.
Regarding `CN1CCc2cc(O)c(O)cc2C1Cc1ccccc1Br` (stereo not drawn), in assay [1], the inhibition came to 96%. Also, the Activity entry in assay [2] and in assay [3] was “Dose-dependent effect” in each case. Besides, the Ki in assay [2] came to 13.8 nM; in [6], 286 nM; in assay [3], 197 nM. Moreover, in [2], the negative logarithm of the Ki (pKi) is 7.86. For the same compound, in assay [7], the concentration for a half-maximal effect (EC50) is 2950 nM. In addition, the fold change (FC) in [8] was 35. In addition, the results for the maximum response (Emax) in assay [4] and in assay [5] were 31.9% and 48.4%, respectively. The outcome in assay [9] was Active.
